# Screening results from PubChem BioAssay.
# The list is not random: actives were taken first. Their share in the collection is about 2.3%.
# MsrA inh: inhibits bovine methionine sulfoxide reductase A; purified bovine MsrA, absorbance read-out; inhibition, % at 15.5 µM; 0.75% of 360,000 active; in the data active = inhibition above about 4.5%
# MC4R antag cAMP: antagonists of human melanocortin 4 receptor (MC4R); MC4R-expressing cells, MTII-stimulated cAMP, LANCE TR-FRET; inhibition, % at 6.5 µM; 0.48% of 360,000 active;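 active = inhibition above its plate's cutoff, the mean of tested wells on that plate plus 3 SD, cut at about 29% in these data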
# Target sequence (P32245 whole entry, looked up): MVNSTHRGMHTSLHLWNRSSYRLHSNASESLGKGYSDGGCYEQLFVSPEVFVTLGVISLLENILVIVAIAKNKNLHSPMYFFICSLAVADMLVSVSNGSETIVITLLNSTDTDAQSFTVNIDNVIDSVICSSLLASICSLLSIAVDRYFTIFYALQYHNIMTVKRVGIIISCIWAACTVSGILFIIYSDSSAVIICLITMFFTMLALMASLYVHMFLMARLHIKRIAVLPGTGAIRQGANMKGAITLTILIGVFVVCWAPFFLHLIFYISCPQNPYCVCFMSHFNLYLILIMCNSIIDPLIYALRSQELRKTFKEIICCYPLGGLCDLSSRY
#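 System: U2OS cells stably expressing human melanocortin 4 receptor (MC4R). Reagent: Melanotan II challenge after compound preincubation. Doses: 6.5 µM. Times: 30-min compound, 1-h challenge, 1-h detection, room temperature. Measured by: TR-FRET with Eu-cAMP and labeled anti-cAMP, 671 nm. Replicates: singlicate.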
# bovine MsrA act: bovine methionine sulfoxide reductase A activation; purified bovine MsrA, absorbance read-out; activation, % at 10.6 µM; 0.3% of 360,000 active; in the data active = activation above about 7.5%
# MC4R ag barr: human MC4R agonism via beta-arrestin | P32245 | U2OS MC4R beta-arrestin complementation, luminescence; percent of melanotan II response, DMSO zero | activation, % at 8.9 µM | 0.98% of 360,000 active | AID 540308;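 active = activation above a per-plate cutoff, the mean activation of sample wells on that plate plus 3 SD, cut at about 8% in these data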
# MsrA act confirm: bovine methionine sulfoxide reductase A activation confirmed; shares compounds with bovine MsrA act; purified bovine MsrA, absorbance read-out; activation, % at 10.6 µM; 12% of 1,000 active; in the data active = activation above about 4%;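 note: enzyme coupled to thioredoxin and thioredoxin reductase with NADPH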
# Numbers stand for hits; - = inactive; . = no result shown; ! = a repeat was not active.
SMILES,MsrA inh,MC4R antag cAMP,bovine MsrA act,MC4R ag barr,MsrA act confirm
CN1C(=O)/C(=C/c2ccc(OCc3ccc(F)cc3)cc2)N(C)C1=S,-,-,-,-,.
O=C(Nc1cccc(-c2cnc3ccccc3n2)c1)c1ccco1,-,-,-,-,.
O=C(NCc1ccccc1)Nc1cccn(Cc2ccccc2Cl)c1=O,-,-,9.1,-,-
Cc1nn(C)c(C(=O)N/N=C/c2ccccc2)c1[N+](=O)[O-],-,-,-,-,.
COCCCN=Cc1c(C)[nH]n(-c2ccc(Br)c(C)c2)c1=O,-,-,9.3,-,-
O=C1Nc2c(Cl)cc(Cl)cc2C1=O,-,-,11.1,-,7.0
CCCCC(=O)NNC(=S)NC(=O)c1ccc([N+](=O)[O-])cc1,-,-,7.8,-,4.5
COc1ccc(C)cc1N(C(=O)c1ccccc1F)c1nc2ccccc2s1,-,-,12.9,-,-
CCCCOc1cccc(C2/C(=C(/O)c3ccc4c(c3)CC(C)O4)C(=O)C(=O)N2CCN2CCOCC2)c1 (stereo unspecified),-,-,-,-,.
C[C@@H]1CCC(=O)N(C[C@@H](C)CC#N)CC1,-,-,-,-,.
Cc1ccccc1C(=O)NNC(=S)NC(=O)COc1ccccc1,-,-,12.8,-,-
O=C(CCNS(=O)(=O)c1ccccc1)OCc1nnc(-c2ccccc2)o1,-,-,-,-,.
COc1ccc(-c2nc3ccccc3o2)cc1NC(=O)c1ccc(Br)o1,-,-,-,-,.
Cc1c(NC(=O)N2CCCCCC2)c(=O)n(-c2ccccc2)n1C,-,-,8.4,-,-
C/C(CC(=O)NC12CC3CC(CC(C3)C1)C2)=N\NC(=O)c1cnccn1,-,-,14,-,-
Cc1ccc(S(=O)(=O)NC2=NCCCCC2)cc1,-,-,13,-,-
CCOC(=O)c1ccc(-n2ccnc2)c(NC(=O)c2ccc(Cl)cc2)c1,-,-,8.1,-,-
O=C(N1CCCCC1)N1CCN(C(=O)N(c2ccccc2)c2ccccc2)CC1,-,-,-,-,.
COc1ccc(N2CCN(C(c3nnnn3C3CCCC3)C(C)C)CC2)cc1 (stereo unspecified),-,-,8.9,-,-
Nc1ncnc2[nH]c(=S)[nH]c12,-,-,10.8,-,-
Cc1cc(C)nc(NS(=O)(=O)c2ccc(NC(=O)c3nn(-c4ccccc4)ccc3=O)cc2)n1,-,-,14,-,-
O=[N+]([O-])c1ccc(N/N=C/c2cn(Cc3ccc(F)cc3)c3ccccc23)nc1,-,-,17,-,-
CC(=C/c1ccccc1)/C=N/NC(=O)c1cccs1,-,-,15.9,-,-
CC1CCCC(C)N1/N=C/c1cc(Br)cc(Br)c1O (stereo unspecified),-,-,9.2,-,-
O=C(CCCCCn1c(=S)[nH]c2ccc(N3CCOCC3)cc2c1=O)NCc1ccccc1Cl,-,-,-,-,.
SMILES,MsrA inh,MC4R antag cAMP,bovine MsrA act,MC4R ag barr,MsrA act confirm
O=C1c2ccccc2C(=O)c2[nH]c(=O)[nH]c21,-,-,15.1,-,-
COC(=O)CCS(=O)(=O)c1cc(Cl)ccc1Cl,-,-,8.3,-,-
CC(=O)Nc1ccc(S(=O)(=O)N(C)CC(=O)OCC(=O)N2CCCCC2)cc1,-,-,-,-,.
CC(C)c1nc(NCC2CCCO2)c(C#N)c2c1COC(C)(C)C2 (stereo unspecified),-,-,10.0,-,-
O=C(NCc1cccs1)c1ccc2sc(C3=C[C@@H](O)[C@@H](O)[C@@H](CO)O3)nc2c1,-,-,-,-,.
Nc1c(C(=O)Nc2ccc3c(c2)OCCO3)nnn1CCc1ccccc1,-,-,-,-,.
COC(=O)C(CC(C)C)NC(=O)CNC(=O)c1ccccc1C (stereo unspecified),-,-,-,-,.
COc1ccccc1NC(=O)COC(=O)/C=C/c1cccs1,-,-,-,-,.
CCOC(=O)N1CCN(C(=O)C[C@@H]2C[C@@]3(C(=O)OC)CCCCC=C3N(Cc3ccco3)C2=O)CC1,-,.,-,.,.
CCOCCCN1C(=O)CN(C2CCC(C)CC2)C(=O)C1c1ccc(C)cc1 (stereo unspecified),-,-,-,-,.
Cn1c(=O)n(CC(=O)O)c(=O)c2c1nc1n2CCS1,-,-,8.5!,-,-
Cc1cc(NC(=O)c2ccc(Cl)cc2)n(CCOC(=O)c2ccc(Cl)cc2)n1,-,-,9.1,-,-
COCCCNC(=O)Cn1cnc2c(OCc3ccccc3)ncnc21,-,-,-,-,.
COc1ccc(N2CC(NC(=O)c3ccc4ccccc4c3)CC2=O)cc1OC (stereo unspecified),-,-,11,-,-
Cc1cc(NC(=O)C(C)C)ncc1NC(=O)Cc1ccccc1,-,-,9.6,-,-
COc1ccc(-c2cc(-c3ccccc3)nc(N3CCCC3)n2)cc1OC,-,-,8.0,-,-
C/C(=N/Nc1ccccc1C(=O)O)c1cccs1,-,-,16.0,-,-
CCOc1ccc(N=C2SC(C(=O)Nc3ccccc3C#N)C(N)=C2C(=O)Nc2ccc(Cl)cc2)cc1 (stereo unspecified),-,-,-,-,.
CC(C)CN(CCCNC(=O)CC1Oc2ccccc2NC1=O)CC(C)C (stereo unspecified),-,-,8.6,-,-
c1ccc2nc3c(nc2c1)CCCC3,-,-,-,-,.
CCSc1nnc(NC(=O)c2csc(C)c2)s1,-,-,-,-,.
CCCCc1nnc(NC(=O)CCS(=O)(=O)c2ccc(C)cc2)s1,-,-,7.8,-,-
O=C(NCc1ccccc1)c1ccc(C2SCC(=O)N2Cc2ccccc2)cc1 (stereo unspecified),-,-,-,-,.
O=C(CCCn1c(=S)[nH]c2cc3c(cc2c1=O)OCO3)N1CCN(c2ccccn2)CC1,-,-,18,-,-
Cc1ccc(C(=O)Nc2nccc(C)n2)cc1,-,-,8.7,-,-
SMILES,MsrA inh,MC4R antag cAMP,bovine MsrA act,MC4R ag barr,MsrA act confirm
O=C(N/N=C/c1ccc([N+](=O)[O-])cc1)c1cc(-c2ccc3c(c2)OCO3)n[nH]1,-,-,-,-,.
O=C(CSCc1ccc(Cl)cc1)NN=C1CCCC1,-,-,8.1,-,-
CCOC(=O)c1ccccc1NC(=O)COC(=O)CCNS(=O)(=O)c1cccs1,-,-,-,-,.
O=C1c2ccccc2C(=O)c2[nH]cnc21,-,-,12.5,-,6.7
C1CCc2nc3c(nc2C1)CCCC3,-,-,17,-,-
COc1ccc(CNC(=O)CN(c2ccc(C(C)=O)cc2)S(=O)(=O)c2ccc(C)cc2)cc1OC,-,-,-,-,.
CCOC(=O)CSc1nc2sc3c(c2c(=O)[nH]1)CC(C)(CC)OC3 (stereo unspecified),-,-,-,-,.
Cc1nnc(SCCC#N)n(CCC#N)c1=O,-,-,9.2,-,-
O=C(O)C1CSC(CCc2ccccc2)N1 (stereo unspecified),-,-,7.8,-,-
CC(C)C(=O)N1CCC2(CC1)Oc1ccc(F)cc1C(=O)C21CC(c2ccc(Cl)cc2)=NO1 (stereo unspecified),-,-,-,-,.
CCOC(=O)c1cccc(NC(=O)c2cnc3ccccc3n2)c1,-,-,12.8,-,-
N#CCOC(=O)c1cc(S(=O)(=O)N2CCCCC2)ccc1N1CCOCC1,-,-,12.3,-,-
O=C(CSc1nc(-c2ccco2)cc(C(F)(F)F)n1)Nc1ccc2c(c1)CCC2,-,-,-,-,.
